TRPC4 act = TRPC4 (mouse) channel activation; 310,000 tested, 0.49% active; B-score at 10 µM; Q9QUQ5; HEK293 TRPC4beta/mu-opioid, Fluo4 calcium fluorescence; stronger effect = higher value;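 active = B-score above 5 SD of library B-scores, and initial fluorescence ratio not above library mean plus 5 SD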;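 also: positive B-score marks a calcium rise read as TRPC4 activation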
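System: HEK293 cells stably co-expressing mouse TRPC4beta and mu-opioid receptor; Schedule: Fluo4 dye loading 45 min at room temperature, 110 s recording; Detection: Fluo4 fluorescence, kinetic; Evaluation: B-scored integrated calcium fluorescence ratio; Controls: buffer (low) and maximal DAMGO (high).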
TRPC6 inhibitor = blocks the mouse TRPC6 cation channel; Q61143; HEK293-TRPC6, membrane potential dye, ACh-evoked depolarization; stronger effect = lower value; B-score at 10 µM; 310,000 tested, 1.1% active;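 active = B-score under library mean minus 3 SD, initial fluorescence not abnormally high, positive integrated signal ratio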;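 also: B-score derived from integrated fluorescence ratio over the kinetic read; more negative B-score means stronger inhibition of depolarization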
TRPC6 activator = mouse TRPC6 channel activation | B-score at 10 µM | 310,000 tested, 0.13% active | HEK293-TRPC6 membrane potential dye fluorescence; stronger effect = higher value | Q61143;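 active = B-score of the integrated fluorescence ratio above library mean plus 3 SD, and starting fluorescence ratio within library mean plus 5 SD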;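 also: higher score means more depolarization so channel activation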
TRPC4 potent = allosteric potentiators of mouse TRPC4 channel; Q9QUQ5; HEK293 TRPC4beta/mu-opioid, DAMGO EC20, Fluo-4 Ca2+ flux; stronger effect = higher value; B-score at 10 µM; 310,000 tested, 0.42% active;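 active = B-score of calcium response area above 5 SD of library B-scores, with initial fluorescence ratio within 5 SD of library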;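 also: B-score of integrated fluorescence ratio over time as area under calcium response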
TRPC4 inh = inhibitors of mouse TRPC4 channel; B-score at 10 µM; HEK293 TRPC4beta/mu-opioid, DAMGO-evoked Fluo4 calcium flux; stronger effect = lower value; 300,000 tested, 0.39% active; Q9QUQ5;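 active = B-score over 3 SD under the library average, no early fluorescence shift, positive overall ratio signal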
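System: stable TRPC4beta/mu-opioid receptor HEK293 cells; Dosing: single-point compound dosing; Measured by: Fluo4 Ca2+ flux fluorescence; Read-out basis: per-well B score of integrated baseline-normalized Fluo4 ratio.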
TRPC4 sel inh 2 = second check of whether TRPC6 inhibitors also affect mouse TRPC4; shares compounds with TRPC6 inhibitor; HEK293 TRPC4/MOR, membrane potential dye fluorescence; channel activated by saturating DAMGO dose; inhibition, % at 10 µM; 920 tested, 42% active;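 active = compounds whose fluorescence signal differed from control wells by over 3 SD, either direction, in both duplicate plates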
TRPC4 spec = mouse TRPC4 off-target activity of TRPC6 inhibitors | shares compounds with TRPC6 inhibitor | HEK293 TRPC4/mu-opioid, membrane potential fluorescence | activity change, negative = inhibition, % at 10 µM | 920 tested, 61% active | AID 2777;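 active = rise or fall in signal beyond 3 SD of buffer-only wells in both replicate plates, either sign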;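 also: integrated kinetic ratio of fluorescence range over baseline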
HEK293 MPD ctr 2-1 = parental HEK293 nonspecific activity of TRPC6 inhibitors, second screen | signal change vs control, % at 10 µM | shares compounds with TRPC6 inhibitor | parental HEK293 membrane potential dye fluorescence; maximal acetylcholine challenge after compound addition | 920 tested, 31% active;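 active = membrane potential signal moving either way by over 3 SD of the maximum-effect control, in both duplicate plates, meaning non-specific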
HEK293 MPD ctr-1 = counter-screen for TRPC6 inhibitors: effect in parental HEK293 cells | membrane potential signal change, % at 10 µM | shares compounds with TRPC6 inhibitor | 920 tested, 60% active | AID 2780 | parental HEK293 membrane potential dye fluorescence;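 active = membrane potential signal shifting up or down by more than 3 SD of buffer-only wells, on both duplicate plates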
HEK293 MPD ctr-2 = parental HEK293 nonspecific activity of TRPC6 modulators; shares compounds with TRPC6 inhibitor; membrane potential dye fluorescence; membrane potential signal change, % at 10 µM; 2,400 tested, 51% active;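 active = membrane potential signal moves up or down beyond 5 SD from buffer-only wells, on both duplicate plates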
HEK293 MPD ctr 2-2 = second check of TRPC6 modulator effects in parental HEK293 cells. 2,400 tested, 14% active. shares compounds with TRPC6 inhibitor. AID 488926. inhibition, % at 10 µM. membrane potential dye fluorescence; after compound, maximal acetylcholine stimulation;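 active = membrane potential signal drops by more than 5 SD from the mean control signal, in both duplicate plates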;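 also: plate controls were acetylcholine ECmax control wells for no effect and buffer only wells for full effect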
TRPC4 ctr mod = mouse TRPC4 off-target activity of TRPC6 modulators | shares compounds with TRPC6 inhibitor | HEK293 TRPC4/mu-opioid, membrane potential fluorescence | percent change from control (negative = decrease, positive = increase), % at 10 µM | 2,400 tested, 69% active;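 active = membrane potential signal moved up or down beyond 5 SD of buffer control wells, in both duplicate plates, actives on both sides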;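 also: plate controls were assay buffer wells for no effect and DAMGO maximal-effect wells for full effect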
TRPC4 ctr inh 2 = second selectivity test of TRPC6 modulators against mouse TRPC4; 2,400 tested, 55% active; inhibition, % at 10 µM; shares compounds with TRPC6 inhibitor; HEK293 TRPC4/mu-opioid, membrane potential dye fluorescence; stimulated with maximal-effect DAMGO;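 active = drop in membrane potential signal beyond 5 SD of the control wells in both duplicate plates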;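 also: TRPC4 counter screen for TRPC6 hits run under conditions tuned for TRPC6 not TRPC4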
TRPC6 block conf = confirmation of mouse TRPC6 inhibitors; 3,300 tested, 43% active; HEK293-TRPC6, membrane potential dye, ACh-evoked depolarization; inhibition, % at 10 µM; shares compounds with TRPC6 inhibitor;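 active = fluorescence ratio falls more than 5 SD below the full-stimulation control mean, in both duplicate runs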;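 also: integrated fluorescence ratio of peak minus minimum over baseline after agonist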
TRPC6 act confirm = confirmation of mouse TRPC6 activators; shares compounds with TRPC6 inhibitor; HEK293-TRPC6 membrane potential dye fluorescence, FDSS; activation, % at 10 µM; 2,800 tested, 11% active; AID 488961;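 active = ratio signal rise beyond 5 SD above unstimulated control wells' mean, seen in both duplicate runs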;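 also: plate controls were buffer EC0 wells for no effect and acetylcholine ECmax response for full effect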
The depositor's hits bear a star; i = inactive; x = no result shown. An excerpt weighted towards active compounds, which were near 2.3% of everything screened.

SMILES	TRPC4 act	TRPC6 inhibitor	TRPC6 activator	TRPC4 potent	TRPC4 inh	HEK293 MPD ctr-2	HEK293 MPD ctr 2-2	TRPC4 ctr mod	TRPC4 ctr inh 2	TRPC6 block conf	TRPC6 act confirm	others
Cn1c(CCN2CCCCC2)nc2cc(NC(=O)COc3ccc(Cl)cc3)ccc21	i	i	i	i	i	x	x	x	x	x	x
CCCCNC(=O)CCn1nc(-c2ccccc2)ccc1=O	i	i	i	i	i	x	x	x	x	x	x
CN(CC(=O)OCC(=O)c1c(N)n(C)c(=O)n(C)c1=O)S(=O)(=O)c1ccc(Cl)cc1	i	i	i	i	i	x	x	x	x	x	x
CCOC(=O)/C(=N\Nc1ccccc1[N+](=O)[O-])c1csc(N)n1	i	-5.2*	i	i	i	i	i	-18%*	i	i	i
CCC(=O)c1ccc2c(c1)N(CCCN(C)C)c1ccccc1S2	i	-6.1*	i	i	i	-232%*	72%*	-38%*	81%*	70%*	i
O=C1C2CSCN2C(=O)CN1CCCN1CCN(C(c2ccccc2)c2ccccc2)CC1 (stereo not given)	i	-5.3*	i	i	i	82%*	i	11%*	39%*	45%*	x
O=[N+]([O-])c1ccc(OCCO)nc1	i	i	i	i	i	x	x	x	x	x	x
CCOC(=O)[C@@H]1[C@H]2COc3ccccc3[C@H]2N2C(=O)N(c3ccccc3)C(=O)[C@]12C	i	i	i	i	i	x	x	x	x	x	x
CC(C)CCNC(=O)c1onc(CSc2ccc(F)c(F)c2)c1C(=O)NCCC(C)C	i	i	i	i	i	x	x	x	x	x	x
CCOC(=O)c1ccc(NC(=O)CCc2ccc(CC)o2)cc1	i	-12*	i	i	i	x	x	x	x	i	x	TRPC4 sel inh 2=i;TRPC4 spec=i;HEK293 MPD ctr 2-1=i;HEK293 MPD ctr-1=i
COc1ccc(-n2cc(CN(C)CCO)c(-c3cccc(F)c3)n2)cc1	i	i	i	i	i	x	x	x	x	x	x
COCCNC(=S)Nc1ccc2nc(N3CCCC3)cc(C)c2c1	i	-6.2*	i	i	i	-135%*	82%*	-26%*	40%*	71%*	i
O=S(=O)(NC1=NCCCCC1)c1ccc2ccccc2c1	i	i	i	i	i	x	x	x	x	x	x
CN1CCc2c(sc3c2c(=O)n(-c2ccccc2)c2nncn32)C1	i	-5.9*	i	i	i	-101%*	i	-20%*	i	i	i
N/C(=N\OC(=O)C1CCCCC1)c1ccc(Cl)cc1	i	i	i	i	i	x	x	x	x	x	x
CCn1cnc2cc(NCc3ccc(Br)cc3)ccc21	i	-5*	i	i	i	i	i	i	40%*	40%*	i
CC/C(=N\NC(=O)c1cc(C2CC2)[nH]n1)c1ccccc1	i	i	i	i	i	x	x	x	x	x	x
COC(=O)c1ccc(N2CCOCC2)c(NC(=O)c2cccs2)c1	i	i	i	i	i	x	x	x	x	x	x
CCOc1cccc2sc(N(CCCN(C)C)C(=O)c3ccc(S(=O)(=O)N4CCc5ccccc5C4)cc3)nc12	i	i	i	i	i	x	x	x	x	x	x
C=CCNC(=O)c1ccc([N+](=O)[O-])c(Cl)c1	i	i	i	i	i	x	x	x	x	x	x
COc1ccc(CN2CCNC(=O)C2CC(=O)NC2CCC2)c(OC)c1 (stereo not given)	i	i	i	i	i	x	x	x	x	x	x
Cc1ccc(-c2nnc(CSc3nc(C(C)C)nc4sc(C)c(C)c34)o2)cc1	i	-5.5*	i	i	i	i	i	i	i	i	i
COc1ccc(S(=O)(=O)N2CCCCCC2)cc1NC(=O)Cc1cc(OC)c(OC)c(OC)c1	i	i	i	i	i	x	x	x	x	x	x
NS(=O)(=O)c1ccc(NCc2ccccc2OCc2ccc(F)cc2)cc1	i	i	i	i	i	x	x	x	x	x	x
COc1cccc(NC(=O)c2ccccc2Oc2ccccc2)c1	i	-5.3*	i	i	i	i	i	14%*	i	i	i
O=C(Nc1ccccc1C(=O)O)c1ccc(NC(=O)c2ccc(Br)o2)cc1	i	i	17*	i	i	190%*	i	27%*	i	i	94%*
O=C(NCCCN1CCOCC1)c1ccc2c(c1)N(Cc1cccc(Cl)c1)C(=O)CS2	i	-5*	i	i	i	664%*	160%*	133%*	41%*	93%*	x
COCc1c(C#N)c(NCCc2ccccc2)nc(C)c1[N+](=O)[O-]	i	i	i	i	i	x	x	x	x	x	x
CC(C)N(c1ccccc1)c1ccc(NC(=S)NCCN(C)C)cc1	i	-6.6*	i	i	i	i	i	i	40%*	46%*	i
